{"data": "Measurements of several laboratories", "target": "Inhibitor of nuclear factor kappa-B kinase subunit alpha (CHUK, Homo sapiens, UniProt O15111)", "One construct used (O15111 1-745)": "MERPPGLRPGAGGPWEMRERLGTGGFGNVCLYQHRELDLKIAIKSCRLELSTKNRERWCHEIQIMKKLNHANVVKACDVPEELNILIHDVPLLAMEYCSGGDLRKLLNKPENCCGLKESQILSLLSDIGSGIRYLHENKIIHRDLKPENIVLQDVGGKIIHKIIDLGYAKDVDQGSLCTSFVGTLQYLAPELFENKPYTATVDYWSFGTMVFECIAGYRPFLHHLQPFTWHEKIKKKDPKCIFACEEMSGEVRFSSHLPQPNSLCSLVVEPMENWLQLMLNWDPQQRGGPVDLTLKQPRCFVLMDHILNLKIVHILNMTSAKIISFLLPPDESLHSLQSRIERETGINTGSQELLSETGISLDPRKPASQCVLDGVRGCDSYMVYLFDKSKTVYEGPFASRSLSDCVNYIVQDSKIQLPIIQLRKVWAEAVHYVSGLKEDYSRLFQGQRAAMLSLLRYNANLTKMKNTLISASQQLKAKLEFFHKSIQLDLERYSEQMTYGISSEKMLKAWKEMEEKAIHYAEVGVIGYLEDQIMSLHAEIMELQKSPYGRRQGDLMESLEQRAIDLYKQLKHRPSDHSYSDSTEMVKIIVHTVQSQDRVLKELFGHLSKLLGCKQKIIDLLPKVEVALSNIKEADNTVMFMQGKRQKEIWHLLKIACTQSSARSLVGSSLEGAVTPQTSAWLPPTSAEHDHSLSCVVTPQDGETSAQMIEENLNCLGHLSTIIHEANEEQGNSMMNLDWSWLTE", "note": "Protocols differ between the studies behind these lines."}
{"SMILES": "CN([C@@H]1CCc2c(CC(=O)O)c3ccccc3n2C1)S(=O)(=O)c1ccc(F)cc1", "effect on": "cell-free assay", "method": "competition with immobilised ligand", "tested at": "1 µM", "quantity": "remaining binding", "result": "100%"}
{"SMILES": "COc1cccc2c(NCc3ccccc3)nc(-n3c(N)nc4ccccc43)nc12", "effect on": "target engagement in cells", "mode": "inhibitor", "method": "chemoproteomics", "tested at": "20 mM", "quantity": "inhibition", "result": "8.5%"}
{"SMILES": "CC(C)(O)[C@H]1CC[C@H](Nc2ccc3ncc(-c4cccc(C(F)(F)F)c4)n3n2)CC1", "effect on": "enzyme activity", "mode": "inhibitor", "tested at": "1 µM", "quantity": "remaining activity", "result": "83.6%"}
{"SMILES": "O=C(Nc1cnn(-c2csc(C(=O)NC3COC3)c2)c1)Nc1c(F)cccc1Cl", "effect on": "enzyme activity", "mode": "inhibitor", "tested at": "5 µM", "quantity": "remaining activity", "result": "108%"}
{"SMILES": "Cc1cc(NC(=O)c2cccc3cc(-c4cccc5[nH]nc(N)c45)ccc23)ccc1F", "effect on": "enzyme activity", "mode": "inhibitor", "tested at": "0.1 µM", "quantity": "activity vs control", "result": "127%"}
{"SMILES": "CC(C)c1ccc(NC(=O)c2cccs2)c(-c2nc3ccccc3[nH]c2=O)c1", "effect on": "enzyme activity", "mode": "inhibitor", "tested at": "1 µM", "quantity": "activity vs control", "result": "104%"}
{"SMILES": "CCCS(=O)(=O)Nc1ccc(F)c(C(=O)c2c[nH]c3ncc(-c4ccc(Cl)cc4)cc23)c1F", "effect on": "enzyme activity", "mode": "inhibitor", "tested at": "1 µM", "quantity": "inhibition", "result": "< 10%"}
{"SMILES": "Cc1ccc(C(=O)NCc2ccsc2)cc1C#Cc1cn(C(C)C)c2ncnc(N)c12", "effect on": "enzyme activity", "mode": "inhibitor", "tested at": "1 µM", "quantity": "activity vs control", "result": "102%"}
{"SMILES": "O=C1Nc2ccc(Cl)cc2C1=Cc1cc(Cl)c(O)c(Cl)c1", "effect on": "cell-free assay", "tested at": "0.5 µM", "quantity": "remaining signal", "result": "97%"}
{"SMILES": "CN(C(=O)c1ccccc1)c1cc(N(C)c2ccc3c(c2)CCc2ccc(C(=O)NCCN4CCOCC4)cc2C3=O)ccc1F", "effect on": "cell-free assay", "method": "competition with immobilised ligand", "tested at": "1 µM", "quantity": "remaining binding", "result": "100%"}
{"SMILES": "CC(C)(C)c1nc2c(s1)c1nc(N)ncc1c1ccc(NS(=O)(=O)c3c(F)cccc3F)c(F)c12", "effect on": "enzyme activity", "mode": "inhibitor", "method": "radiometric", "tested at": "1 µM", "quantity": "remaining activity", "result": "88%"}
{"SMILES": "CCCOc1ccc(OC)c(F)c1C(=O)c1ccc(C(=O)N[C@@H]2CNC[C@H]2NC(=O)c2ccc3[nH]ncc3c2)cc1", "effect on": "enzyme activity", "mode": "inhibitor", "tested at": "10 µM", "quantity": "remaining activity", "result": "83%"}
{"SMILES": "O=C(Nc1nccs1)C(c1cc(F)ccc1O)N1Cc2ccccc2C1=O (centres unmarked)", "effect on": "enzyme activity", "mode": "inhibitor", "tested at": "1 µM", "quantity": "inhibition", "result": "16%"}
{"SMILES": "CCC(=O)N[C@@H]1CC[C@H](C(=O)N(C)c2ccc(-c3nc4ccccc4o3)cc2)C1", "effect on": "cell-free assay", "method": "competition with immobilised ligand", "tested at": "1 µM", "quantity": "remaining binding", "result": "100%"}
{"SMILES": "CCN(CC)CCNC(=O)c1c(C)[nH]c(/C=C2\\C(=O)Nc3ccc(F)cc32)c1C", "effect on": "enzyme activity", "mode": "inhibitor", "tested at": "0.3 µM", "quantity": "inhibition", "result": "-1%"}
{"SMILES": "CN(C)c1ncnc(-c2ccc3nc(Nc4cc(CN5CCN(C(=O)CC(F)(F)F)CC5)ccn4)[nH]c3c2)c1Cl", "effect on": "cell-free assay", "method": "competition with immobilised ligand", "tested at": "1 µM", "quantity": "remaining binding", "result": "69%"}
{"SMILES": "CNCc1ccc(-c2cc(-c3nc(-c4ccc(S(=O)(=O)C(C)C)cc4)cnc3N)on2)cc1", "effect on": "enzyme activity", "mode": "inhibitor", "tested at": "2 µM", "quantity": "inhibition", "result": "36%"}
{"SMILES": "CCS(=O)(=O)c1cc2cc(C[C@@](O)(CC(C)(C)c3ccc(F)cc3C(N)=O)C(F)(F)F)[nH]c2cn1", "effect on": "cell-free assay", "method": "competition with immobilised ligand", "tested at": "1 µM", "quantity": "remaining binding", "result": "95%"}
{"SMILES": "CNC(=O)c1cc(Oc2ccc(NC(=O)Nc3ccc(Cl)c(C(F)(F)F)c3)cc2)ccn1", "effect on": "enzyme activity", "mode": "inhibitor", "tested at": "10 µM", "quantity": "inhibition", "result": "-35%"}
{"SMILES": "N#CCCc1ccc2c(c1)-c1[nH]c3ccc([N+](=O)[O-])cc3c1CC(=O)N2", "effect on": "cell-free assay", "tested at": "0.5 µM", "quantity": "remaining signal", "result": "105%"}
{"SMILES": "O=C(N1CCS(=O)(=O)CC1)N1C[C@H](c2ccc(OC(F)(F)F)cc2)C[C@H](c2nc(C3CC3)no2)C1", "effect on": "cell-free assay", "method": "competition with immobilised ligand", "tested at": "1 µM", "quantity": "remaining binding", "result": "97%"}
{"SMILES": "Cc1ccc(NC(=O)c2ccc(CN3CCN(C)CC3)cc2)cc1Nc1nc(-c2cccnc2)cs1", "effect on": "cell-free assay", "tested at": "0.5 µM", "quantity": "remaining signal", "result": "96.2%"}
{"SMILES": "C[C@H](NC(=O)c1cnc2n1[C@](C)(Cc1ccc(C#N)cc1)C(=O)N2c1cc(Cl)c(F)c(Cl)c1)C(=O)NC1(c2ccccn2)CC1", "effect on": "cell-free assay", "method": "competition with immobilised ligand", "tested at": "1 µM", "quantity": "remaining binding", "result": "100%"}
